Assay outcomes deposited in PubChem BioAssay by The Scripps Research Institute Molecular Screening Center.
M4 antag: CHRM4 antagonism in calcium assay. inhibition, % at 3 µM. AID 624125. CHO-hM4 cells, ACh EC80, Fluo-8 calcium fluorescence. 360,000 tested, 0.73% active;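 active means inhibition above its plate's cutoff, the mean inhibition of sample wells plus 3 SD, cut at about 27% in these data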
Target sequence (P08173 whole entry, looked up): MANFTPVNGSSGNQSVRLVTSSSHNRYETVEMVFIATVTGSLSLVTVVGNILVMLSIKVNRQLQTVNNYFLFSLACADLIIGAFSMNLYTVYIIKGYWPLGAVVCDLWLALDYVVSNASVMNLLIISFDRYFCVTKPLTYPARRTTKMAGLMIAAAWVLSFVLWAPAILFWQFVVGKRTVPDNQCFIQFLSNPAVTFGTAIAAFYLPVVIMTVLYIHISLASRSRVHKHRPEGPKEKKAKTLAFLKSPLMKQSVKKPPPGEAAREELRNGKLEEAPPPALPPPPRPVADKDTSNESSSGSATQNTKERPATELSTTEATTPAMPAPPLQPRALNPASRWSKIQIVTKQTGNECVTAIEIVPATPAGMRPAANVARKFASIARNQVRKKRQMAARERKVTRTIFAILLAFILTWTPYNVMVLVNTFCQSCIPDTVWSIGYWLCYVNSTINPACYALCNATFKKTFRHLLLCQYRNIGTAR
CHRM4 agonist: agonists of human muscarinic M4 receptor (CHRM4); CHO-K1 hM4/Gqi5, Fluo-8 calcium fluorescence; vehicle 0%, full acetylcholine response 100%; activation, % at 3 µM; 360,000 tested, 0.14% active; AID 624127;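 active means activation above the run mean over all test wells plus 3 SD, cut at about 32% in these data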;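 further: peak over basal fluorescence ratio per well then scaled between controls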
M4 PAM: CHRM4 positive allosteric modulation | P08173 | CHO-K1 hM4/Gqi5, Fluo-8 calcium fluorescence, ACh EC20; 0% = ACh EC20, 100% = maximal ACh | activation, % at 3 µM | 360,000 tested, 0.4% active | AID 624126;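 active means activation above its plate's cutoff, the mean activation of sample wells plus 3 SD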
TAAR1 antagonist: antagonists of human TAAR1. 360,000 tested, 1.5% active. CHO RD-HGA16 TAAR1, Fluo-8 calcium fluorescence, antagonist. inhibition, % at 3 µM. AID 624466. Q96RJ0;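 active means inhibition above a per-plate cutoff, the mean inhibition of test compounds on that plate plus 3 SD, cut at about 49% in these data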
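Material: RD-HGA16 CHO cells with stable hTAAR1 and Gα16; Dosing: single nominal final test compound concentration of 3 µM; Schedule: seeding 17-24 h prior, 75-min 37 °C, 30-min RT dye loading; Detection: kinetic Fluo-8 calcium fluorescence measurement; Measure: % inhibition from peak post-agonist over basal fluorescence ratio; Benchmarks: vehicle and agonist controls.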
TAAR1 ag: agonists of human TAAR1. Q96RJ0. CHO RD-HGA16 TAAR1, Fluo-8 calcium fluorescence; vehicle wells 0%, saturating PEA agonist 100%. activation, % at 3 µM. 360,000 tested, 0.99% active. AID 624467;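 active means activation above the mean activation of all test compounds in the run plus 3 SD, cut at about 38% in these data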
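Signal – calcium-sensitive Fluo-8 signal, excitation 470-495, emission 515-575 nm · System – RD-HGA16 (CHO) cells co-expressing Gα16 and hTAAR1 · Incubation – 17-24 h seeding, 75 min 37 °C dye, 30 min RT · Compound dosing – 3 µM single concentration · Repeats – no replicates (n 1)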
TAAR1 ag conf: human TAAR1 agonism, confirmed. 2,400 tested, 82% active. CHO RD-HGA16 TAAR1, Fluo-8 calcium fluorescence; scaled: DMSO 0%, maximal phenethylamine 100%. activation, % at 3 µM. shares compounds with TAAR1 ag;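 active means activation above a cutoff set at the run's mean compound activation plus 3 SD, cut at about 39% in these data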
Ga16 ag counter: counter-screen for TAAR1 agonists: nonselective agonists in parental cells | shares compounds with TAAR1 ag | CHO-Ga16 parental, Fluo-8 calcium fluorescence; normalized to maximal ATP response, DMSO zero | activation, % at 3 µM | 2,400 tested, 50% active;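 active means activation above the run cutoff, the mean activation over all tested wells plus 3 SD, cut at about 12% in these data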
TAAR1 desensitize: human TAAR1 agonist that also desensitizes the receptor. shares compounds with TAAR1 ag. CHO RD-HGA16 hTAAR1, Fluo-8 calcium, beta-PEA response inhibition. inhibition, % at 3 µM. 2,400 tested, 46% active. AID 651951;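 active means inhibition above the run cutoff, the mean inhibition of all test compounds plus 3 SD, cut at about 49% in these data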;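 further: beta-PEA stimulus applied at its EC80; loss of beta-PEA calcium signal after compound pretreatment read as receptor desensitization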
Ga16 antag count: counter-screen for TAAR1 agonists: nonselective Ga16 antagonists; inhibition, % at 3 µM; CHO-Ga16 ATP-induced calcium, Fluo-8 fluorescence; 2,400 tested, 39% active; shares compounds with TAAR1 ag;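 active means inhibition above the plate's mean compound inhibition plus 3 SD, computed per plate, cut at about 22% in these data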
A number is an active result; 0 = inactive; - = not tested or not shown. Compounds with a hit are over-represented: about 3% of the library has one in this group of screens.

SMILES | M4 antag | CHRM4 agonist | M4 PAM | TAAR1 antagonist | TAAR1 ag | TAAR1 ag conf | Ga16 ag counter | TAAR1 desensitize | Ga16 antag count
O=C(c1cccc(F)c1)N1CCCN(C(=O)c2cccc(F)c2)CC1 | 0 | 0 | 0 | 0 | 0 | - | - | - | -
CN(CCc1ccccc1)C(C(=O)Nc1ccc2c(c1)OCCO2)c1ccnc2ccccc12 (stereo unspecified) | 0 | 0 | 0 | 53 | 61 | 78 | 0 | 0 | 0
C[C@H](c1ccccc1)N1C[C@@H](COCc2ccccc2)Oc2cccc(N3CCCCC3)c2S1(=O)=O | - | - | - | 0 | 0 | - | - | - | -
Oc1ccc(Nc2nc(N3CCCC3)c3ccccc3n2)cc1 | 0 | 0 | 0 | 84.5 | 84.0 | 91.4 | 0 | 94.8 | 0
COc1ccc(OC)c2sc(N3CCc4ccccc4C3)nc12 | 0 | 0 | 0 | 0 | 0 | - | - | - | -
CCc1ccc(Cn2nnc(C(=O)Nc3ccc(OC)cc3OC)c2N)cc1 | 0 | 0 | 0 | 0 | 72 | 60 | 22 | 0 | 0
O=c1[nH]cc(S(=O)(=O)N2CCN(c3ccc(F)cc3)CC2)c(=O)[nH]1 | 0 | 0 | 0 | 0 | 0 | - | - | - | -
CN1CCC(NCCC(c2ccc(F)cc2)c2ccc(Cl)cc2)CC1 (stereo unspecified) | 0 | 0 | 0 | 0 | 0 | - | - | - | -
Cc1onc(-c2c(Cl)cccc2Cl)c1/C(N)=N/OC(=O)C(C)(C)C | 0 | 0 | 0 | 0 | 0 | - | - | - | -
COc1ccc(/C=C/C(=O)Nc2ccccc2C(F)(F)F)cc1 | 0 | 0 | 21 | 0 | 48 | 0 | 0 | 0 | 0
COc1ccc(C(=O)NC(=S)NNC(=O)c2ccncc2)cc1Br | 0 | 0 | 0 | 0 | 60 | 0 | 32 | 0 | 0
CCOCc1nnc(NC(=O)C2c3ccccc3Oc3ccccc32)s1 | 0 | 0 | 0 | 0 | 77 | 91 | 54 | 49 | 37
COc1cc(NC(=O)c2ccccc2Cl)ccc1NC(=O)c1cccs1 | 0 | 0 | 0 | 0 | 0 | - | - | - | -
CCOC(=O)c1sc2c(c1C)C(c1cccs1)C1=C(CCCC1=O)N2 (stereo unspecified) | 0 | 0 | 0 | 0 | 68 | 46 | 16 | 0 | 0
COc1cccc(NC(=O)c2nnn(Cc3ccc(Br)cc3F)c2N)c1 | 0 | 0 | 0 | 53 | 59 | 76 | 32 | 59 | 36
CN(C)C1=NC[C@H](Cc2ccccc2)N1CCCC1CCCC1 | 0 | 0 | 0 | 0 | 45 | 0 | 0 | 0 | 0
CN(C)CC/C=C1/c2ccccc2CS(=O)(=O)c2ccccc21 | 0 | 0 | 0 | 0 | 0 | - | - | - | -
O=C(NCC1CC1)c1ccc(Nc2nc3ccc(Br)cc3[nH]2)cc1 | 0 | 0 | 0 | 92.5 | 48.5 | 45.3 | 0 | 67.0 | 0
CC(=O)c1cccc(OCC(O)CNCCc2ccc(Cl)cc2)c1 (stereo unspecified) | 0 | 0 | 0 | - | - | - | 0 | - | 0
CC(C)S(=O)(=O)N[C@@H]1c2cc3c(cc2[C@H](c2ccccc2)[C@H]1C)OCO3 | - | - | - | 0 | 0 | - | - | - | -
Cc1cc2c(cc1C)-c1nnnn1C(N1CCCCC1)C(=O)N2 (stereo unspecified) | 0 | 0 | 0 | 0 | 0 | - | - | - | -
Cc1nc(Nc2ccc(C(=O)O)cc2)sc1-c1ccccc1 | 0 | 0 | 0 | 0 | 62 | 71 | 63 | 61 | 44
CC1Sc2ccc(S(=O)(=O)NCCc3ccccc3)cc2NC1=O (stereo unspecified) | 0 | 0 | 0 | 0 | 69 | 66 | 0 | 0 | 0
